Measurements published in ChEMBL document CHEMBL4257565, “A phenotypic approach to the discovery of compounds that promote non-amyloidogenic processing of the amyloid precursor protein: Toward a new profile of indirect β-secretase inhibitors” (Eur J Med Chem, 2018).
Active and inactive are the calls of the source. No cut-off for these calls is given here.

Key:
[1] = Cytotoxicity against C57BL6 mouse primary neuronal cells assessed as reduction in cell viability after 24 hrs by LDH assay; format: cell-based; details: primary neuron
SH-SY5Y [2] = assay: Inhibition of alpha secretase in human SH-SY5Y cells harboring wild type APP695 assessed as increase in sAPPalpha level up to 5 uM after 24 hrs by DAPI staining based electro-chemiluminescence immunoassay; format: cell-based
Primary neuron [3] = assay: Inhibition of autophagy in C57BL6 mouse primary neuronal cells assessed as increase in p62 expression up to 5 uM after 24 hrs in presence of autophagic inhibitor BafA1 by DAPI staining based immunofluorescence assay; format: functional
Procedure, shortened: (§1)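 Cells were co-treated with compound and the autophagic flux inhibitor bafilomycin A1. p62 and LC3 accumulation were then assessed in SY5Y-APPwt cells and primary neurons.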

Beta-secretase 1 [4] = molecular target: T1, Beta-secretase 1 (Homo sapiens, UniProt P56817); assay: Inhibition of BACE1 in human SH-SY5Y cells harboring wild type APP695 assessed as increase in alphaCTF level at 3 uM by Western blot method relative to chloroquine; format: cell-based
Procedure, shortened: (§2)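 APP C-terminal fragments (αCTFs and AICD) were detected by Western blot and scored as band intensity. Compounds were tested at 1, 3 and 10 µM.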

[5] = molecular target: Beta-secretase 1 (Mus musculus) (UniProt P56818); assay: Inhibition of BACE1 in C57BL6 mouse primary neuronal cells assessed as accumulation of AICD level up to 5 uM after 24 hrs by DAPI staining based immunofluorescence assay
Beta-secretase 1 [6] = molecular target: T1, Beta-secretase 1; assay: Inhibition of BACE1 in human SH-SY5Y cells harboring wild type APP695 assessed as reduction in amyloid beta (1 to 40) level up to 5 uM after 24 hrs by ELISA; format: cell-based
Procedure, shortened: (§3)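 Aβ1-40 and Aβ1-42 levels were measured by ELISA in APPwt-expressing SH-SY5Y cells after compound treatment.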

SH-SY5Y [7] = assay: Inhibition of autophagy in human SH-SY5Y cells harboring wild type APP695 assessed as increase in lipidation of LC3-1 to LC3-2 up to 5 uM after 24 hrs in presence of autophagic inhibitor BafA1 by DAPI staining based immunofluorescence assay; format: functional, cell-based; procedure, shortened: as §1
[8] = molecular target: Beta-secretase 1 (Mus musculus) (UniProt P56818); assay: Inhibition of BACE1 in C57BL6 mouse primary neuronal cells assessed as accumulation of APP-CTF level up to 5 uM after 24 hrs by DAPI staining based immunofluorescence assay
Beta-secretase 1 [9] = molecular target: T1, Beta-secretase 1; assay: Inhibition of BACE1 in human SH-SY5Y cells harboring wild type APP695 assessed as reduction in amyloid beta (1 to 42) level up to 5 uM after 24 hrs by ELISA; format: cell-based; procedure, shortened: as §3
Beta-secretase 1 [10] = molecular target: T1, Beta-secretase 1; assay: Inhibition of BACE1 in human SH-SY5Y cells harboring wild type APP695 assessed as accumulation of AICD level up to 5 uM after 24 hrs by ELISA; format: cell-based
Beta-secretase 1 [11] = molecular target: T1, Beta-secretase 1; assay: Inhibition of BACE1 in human SH-SY5Y cells harboring wild type APP695 assessed as increase in AICD level at 3 uM by Western blot method relative to untreated control; format: cell-based; procedure, shortened: as §2
Beta-secretase 1 [12] = molecular target: T1, Beta-secretase 1; assay: Inhibition of BACE1 in human SH-SY5Y cells harboring wild type APP695 assessed as increase in mature APP level at 5 uM after 24 hrs by ELISA relative to control; format: cell-based; parameters: scale not given: the % may be the effect or the level left; details: in the assay text read “by Western blot” for “by ELISA”
Procedure, shortened: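 Full-length APP was resolved and detected with APP-C17 antiserum as two bands. The 110 kDa band is the immature, neosynthesized form and the 115 kDa band is the mature, glycosylated form. Both bands were quantified against the control condition. This was done in SH-SY5Y-APPwt cells and in primary neuronal cultures.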

[13] = molecular target: Beta-secretase 1 (Mus musculus) (UniProt P56818); assay: Inhibition of BACE1 in C57BL6 mouse primary neuronal cells assessed as increase in mature APP level at 3 to 5 uM after 24 hrs by DAPI staining based immunofluorescence assay relative to control; parameters: scale not given: the % may be the effect or the level left
Beta-secretase 1 [14] = molecular target: T1, Beta-secretase 1; assay: Inhibition of BACE1 in human SH-SY5Y cells harboring wild type APP695 assessed as reduction in sAPPbeta level up to 5 uM after 24 hrs by DAPI staining based electro-chemiluminescence immunoassay; format: cell-based
Beta-secretase 1 [15] = molecular target: T1, Beta-secretase 1; assay: Inhibition of BACE1 in human SH-SY5Y cells harboring wild type APP695 assessed as increase in AICD level at 3 uM by Western blot method relative to chloroquine; format: cell-based; procedure, shortened: as §2
SH-SY5Y [16] = assay: Inhibition of autophagy in human SH-SY5Y cells harboring wild type APP695 assessed as increase in p62 expression at 5 uM after 24 hrs by DAPI staining based immunofluorescence assay relative to control; format: functional; parameters: scale not given: the % may be the effect or the level left
Procedure, shortened: (§4)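 Autophagy markers were quantified against control: p62 expression and lipidation of LC3-I into LC3-II. Accumulation of p62- and LC3-positive vesicles was scored by immunofluorescence. This was done in SY5Y-APPwt cells and primary neurons.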

Beta-secretase 1 [17] = molecular target: T1, Beta-secretase 1; assay: Inhibition of recombinant human BACE1 at 10 uM using Mca-S-E-[…]-L-D-AEF-R-K(Dnp)-R-R-NH2 as substrate after 60 mins by fluorescence assay relative to control
Procedure, shortened: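 BACE-1 enzymatic activity was followed by cleavage of the fluorogenic peptide Mca-S-E-V-N-L-D-AE-F-R-K(Dnp)-R-R-NH2.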

Beta-secretase 1 [18] = molecular target: T1, Beta-secretase 1; assay: Inhibition of BACE1 in human SH-SY5Y cells harboring wild type APP695 assessed as accumulation of APP-CTF level up to 5 uM after 24 hrs by ELISA; format: cell-based
Primary neuron [19] = assay: Inhibition of autophagy in C57BL6 mouse primary neuronal cells assessed as increase in lipidation of LC3-1 to LC3-2 at 3 uM after 24 hrs by DAPI staining based immunofluorescence assay; format: functional; procedure, shortened: as §4
Beta-secretase 1 [20] = molecular target: T1, Beta-secretase 1; assay: Inhibition of BACE1 in human SH-SY5Y cells harboring wild type APP695 assessed as increase in alphaCTF level at 3 uM by Western blot method relative to untreated control; format: cell-based; procedure, shortened: as §2
SH-SY5Y [21] = assay: Cytotoxicity against human SH-SY5Y cells harboring wild type APP695 assessed as reduction in cell viability after 24 hrs by LDH assay; format: cell-based
Primary neuron [22] = assay: Inhibition of autophagy in C57BL6 mouse primary neuronal cells assessed as increase in lipidation of LC3-1 to LC3-2 up to 5 uM after 24 hrs in presence of autophagic inhibitor BafA1 by DAPI staining based immunofluorescence assay; format: functional; procedure, shortened: as §1
SH-SY5Y [23] = assay: Inhibition of autophagy in human SH-SY5Y cells harboring wild type APP695 assessed as increase in lipidation of LC3-1 to LC3-2 at 5 uM after 24 hrs by DAPI staining based immunofluorescence assay relative to control; format: functional; parameters: scale not given: the % may be the effect or the level left
Procedure, shortened: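 SY5Y-APPwt cells treated at 5 µM alongside untreated control. LC3-I to LC3-II lipidation quantified from western blot bands. LC3- and p62-positive vesicles scored inside cells by immunofluorescence.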

Beta-secretase 1 [24] = molecular target: T1, Beta-secretase 1; assay: Inhibition of BACE1 in human SH-SY5Y cells harboring wild type APP695 assessed as reduction in amyloid beta (1 to 40) level after 24 hrs by ELISA method; format: cell-based; procedure, shortened: as §3
Primary neuron [25] = assay: Inhibition of autophagy in C57BL6 mouse primary neuronal cells assessed as increase in p62 expression at 3 uM after 24 hrs by DAPI staining based immunofluorescence assay; format: functional; procedure, shortened: as §4
SH-SY5Y [26] = assay: Inhibition of autophagy in human SH-SY5Y cells harboring wild type APP695 assessed as increase in p62 expression up to 5 uM after 24 hrs in presence of autophagic inhibitor BafA1 by DAPI staining based immunofluorescence assay; format: functional, cell-based; procedure, shortened: as §1

T1 sequence (P56817 whole entry, the tested form may be a part): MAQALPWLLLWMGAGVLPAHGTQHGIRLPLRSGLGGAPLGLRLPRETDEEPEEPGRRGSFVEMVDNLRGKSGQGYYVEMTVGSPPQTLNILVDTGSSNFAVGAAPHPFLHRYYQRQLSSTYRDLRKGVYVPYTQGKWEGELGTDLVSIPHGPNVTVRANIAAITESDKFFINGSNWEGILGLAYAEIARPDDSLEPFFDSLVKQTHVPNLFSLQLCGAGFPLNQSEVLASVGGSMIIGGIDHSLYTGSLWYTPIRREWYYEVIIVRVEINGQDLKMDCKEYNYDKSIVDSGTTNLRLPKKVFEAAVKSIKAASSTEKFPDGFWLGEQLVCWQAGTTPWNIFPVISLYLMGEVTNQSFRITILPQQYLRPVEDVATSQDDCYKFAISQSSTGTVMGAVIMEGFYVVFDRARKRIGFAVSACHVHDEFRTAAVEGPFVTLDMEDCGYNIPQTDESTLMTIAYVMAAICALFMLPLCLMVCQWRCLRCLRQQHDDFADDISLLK
Beta-secretase 1 (Mus musculus), sequence (P56818 whole entry): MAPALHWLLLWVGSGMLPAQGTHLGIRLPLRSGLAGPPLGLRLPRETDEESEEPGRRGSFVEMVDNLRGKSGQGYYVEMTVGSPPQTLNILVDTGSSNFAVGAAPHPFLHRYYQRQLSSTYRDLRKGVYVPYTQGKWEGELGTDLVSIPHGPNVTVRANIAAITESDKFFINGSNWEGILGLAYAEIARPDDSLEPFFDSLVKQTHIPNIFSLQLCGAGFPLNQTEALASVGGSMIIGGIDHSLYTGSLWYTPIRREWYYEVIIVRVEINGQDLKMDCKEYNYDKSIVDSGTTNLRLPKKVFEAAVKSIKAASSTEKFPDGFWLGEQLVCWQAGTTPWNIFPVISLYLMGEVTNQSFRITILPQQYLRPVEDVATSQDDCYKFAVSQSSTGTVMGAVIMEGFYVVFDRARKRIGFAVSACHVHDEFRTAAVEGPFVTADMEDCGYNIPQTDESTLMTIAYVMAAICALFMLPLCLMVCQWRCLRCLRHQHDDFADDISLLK

CN(C)Cc1ccccc1-c1ccc(NCCCN2CCCCC2)c(OCCN2CCCCC2)c1
Activity [1]: Non-Toxic
inhibition (SH-SY5Y [2]): Active
inhibition (Primary neuron [3]): Active
fold change (FC) (Beta-secretase 1 [4]): 6.4
inhibition [5]: Active
inhibition (Beta-secretase 1 [6]): Active
inhibition (SH-SY5Y [7]): Active
inhibition [8]: Active
inhibition (Beta-secretase 1 [9]): Active
inhibition (Beta-secretase 1 [10]): Active
fold change (FC) (Beta-secretase 1 [11]): 40
Activity (Beta-secretase 1 [12]): 221%
Activity [13]: 130%
inhibition (Beta-secretase 1 [14]): Active
fold change (FC) (Beta-secretase 1 [15]): 3.6
Activity (SH-SY5Y [16]): 476%
inhibition (Beta-secretase 1 [17]): < 10%
inhibition (Beta-secretase 1 [18]): Active
inhibition (Primary neuron [19]): Active
fold change (FC) (Beta-secretase 1 [20]): 30
Activity (SH-SY5Y [21]): Non-Toxic
inhibition (Primary neuron [22]): Active
Activity (SH-SY5Y [23]): 591%
IC50 (Beta-secretase 1 [24]): 2800 nM
inhibition (Primary neuron [25]): Active
inhibition (SH-SY5Y [26]): Active
